Results from the EternaBench riboswitch data.

Test system: MS2 coat protein
Test: apparent Kd, MS2 coat protein; higher = weaker binding; RNA-MaP array
Procedure, shortened: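 Apparent Kd values come from the median of binding-curve fits to single clusters. To obtain them, designed RNAs transcribed on an Illumina sequencing chip from sequenced DNA templates were incubated at room temperature with fluorescently labeled MS2 coat protein at 1.5 nM to 3 μM, with or without input ligand, for 0.8–1.5 h at the lowest and 10–20 min at the highest concentrations. Designs measured on fewer than 10 clusters were excluded.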

[1] = designed as: ON switch for flavin mononucleotide, no ligand
[2] = ligand present: flavin mononucleotide, designed as: ON switch for flavin mononucleotide
[3] = designed as: OFF switch for flavin mononucleotide, no ligand
[4] = ligand present: flavin mononucleotide, designed as: OFF switch for flavin mononucleotide
[5] = designed as: OFF switch for tryptophan, no ligand
[6] = ligand present: tryptophan, designed as: OFF switch for tryptophan
[7] = designed as: ON switch for theophylline, no ligand
[8] = ligand present: theophylline, designed as: ON switch for theophylline

Sequence | apparent Kd [3] | apparent Kd [4] | further results
UUUAACACCGGCAAGGAUAUUCUACAAAGAACAUGAGGAUCACCCAUGUCAACAAUCUACAUCACGAAGAAGGUGCAUCGGAUUAA | – | – | apparent Kd [1]: 17.4 nM; apparent Kd [2]: 9.95 nM
GUCGAAUCCUGAGGAUAUUCAGUGAUGGCUCAGACAUGAGGAUCACCCAUGUUACUCAGUGAGCGGAAGAAGGCAGCCUUCGGG | – | – | apparent Kd [1]: 163 nM; apparent Kd [2]: 131 nM
AUAUAGGUAGGAUAUACAAUGAAUGGGCACCGUAAAACCAUACAUGAGGAUCACCCAUGUAGAAGGACCGGAAG | 7.86 nM | 12.5 nM | –
UAGUACCAAGUGAGGAUAUCUAAAGUCUAUGAAAGAGAGAAGGCACAUGAGGAUCACCCAUGUAACUAGGUGGG | 152 nM | 162 nM | –
AAAUGUGUAUAGGAUAUCUUGACCCACGCAUUCAGAGAAGGAUACACAUGAGGAUCACCCAUGUUGAGACGGAA | 15.5 nM | 43.9 nM | –
GUUUUCAAGUCGGCCGCCACUGAUACAAUCCUCACCGGUUCACAUGAGGAUCACCCAUGUUCGCUCAGGACCGGGACCUUCUGUG | – | – | apparent Kd [5]: 127 nM; apparent Kd [6]: 108 nM
AAAUGGACGGCAGGAUAUGGACAAGGAAUAUUACCAGAAGGGCCCUAAUGCUCAUACAUGAGGAUCACCCAUGUUGUAAUCAAU | 17.8 nM | 12.7 nM | –
AAAUUACGUAAGAAGGCCAUAGGAACUGAAGCAAGCUCGACGACACAUGAGGAUCACCCAUGUCUGGAGGAUAUUAUGAUAUCU | – | – | apparent Kd [1]: 10.3 nM; apparent Kd [2]: 9.64 nM
AAUGUAUGUUAGGAUAUGGCCACGGCGAGGGACCCAGAAGGAACCACAUGAGGAUCACCCAUGUAAAAUAUGGA | 20.3 nM | 16.4 nM | –
GCAAGGUUUGUAGGAUAUCGCGUGUGAUUGAACAUGAGGAUCACCCAUGUGGAGGUUCCAUUAUCCGAGAAGGACAAGACUCGA | 155 nM | 84.2 nM | –
AACCUACAUGAGGAUCACCCAUGUGAGGAUAUUGCGGUUCUUAGCAUGAGAACCAUACCAAGAAGGCACAGGGC | 7.53 nM | 23.2 nM | –
ACGUAGGGCUAGAAGGCUCUAACAAGGUGCCCAUAAAAUAACAUGAGGAUCACCCAUGUUAGUAGAGAGGAUAUAGACUCAUGU | 18.4 nM | 19.3 nM | –
AUAUGCGAUUGAGGAUAUAGGGAGAGGCUAACUCUAGAAGGCAAUGUAUGGAAUAGCUUACACAUGAGGAUCACCCAUGUUGCU | – | – | apparent Kd [1]: 9.73 nM; apparent Kd [2]: 7.27 nM
CCUCACGAAAUCGAUGAAAGCAUGUGGCACCGAGGACCGGUACGGCCGCCACUCGCAUCCACACAUGAGGAUCACCCAUGUAAGA | – | – | apparent Kd [5]: 39.3 nM; apparent Kd [6]: 51.6 nM
UUAUAAGCACCUGAUACCAGUAUGAACCCGUACAUGAGGAUCACCCAUGUUAAUUUCUAUUACCCUUGGCAGCAGCCUUUUUCCU | – | – | apparent Kd [7]: 19.4 nM; apparent Kd [8]: 17.6 nM
CACGAUCGAGAAGAGUGCAACAUGAGGAUCACCCAUGUAUUCAGAAGGGCCACGACCUUAGUAGGGCAGGAUAUGAUACGAUAC | – | – | apparent Kd [1]: 26.2 nM; apparent Kd [2]: 19.9 nM
AGAUCCGGCGUGAGGAUAUAGCAAGCAACUAACGACUAGAAGGCACAUGAGGAUCACCCAUGUCUGUUACACUA | 12.1 nM | 36.7 nM | –
UGCAAAUGAUGAGAUACCAGUUCAGUUAAAUACAUGAGGAUCACCCAUGUCAGGGAACUCAACCCUUGGCAGCUCGAUGCACUCA | – | – | apparent Kd [7]: 56.2 nM; apparent Kd [8]: 14.9 nM
AGUGGGUGUUAUGAUACCAGCGUAAUACACAACAUGAGGAUCACCCAUGUGGAGCCUCGCCGCCCUUGGCAGCAUUGGGCCCGCA | – | – | apparent Kd [7]: 212 nM; apparent Kd [8]: 344 nM
CUCCCUCAGUCAGGAUAUGUGUCUUCCCAACAGGACAUGAGGAUCACCCAUGUCGCAAGCAUGGGACAGAAGGGACAUGGAGCC | 23.8 nM | 19.6 nM | –
